Published values collected from several papers.
Each line is one published result; the experiments were not run side by side.
SMARCA2: SWI/SNF-related matrix-associated actin-dependent regulator of chromatin subfamily A member 2 (SMARCA2, Homo sapiens, UniProt P51531)
BRAF V600E: Serine/threonine-protein kinase B-raf (BRAF, Homo sapiens, UniProt P15056, V600E)

| SMILES | target | assay | system | setting | endpoint | value |
| --- | --- | --- | --- | --- | --- | --- |
| CCC/C=C1\CCn2c1nc(=O)c1c(Cl)cccc12 | SMARCA2 | thermal stability, DSF |  | 100 µM | ΔTm | 4.61 °C |
| CCCOc1ccc(OC)c(F)c1C(=O)c1ccc(C(=O)N[C@@H]2CNC[C@H]2NC(=O)c2ccc3[nH]ncc3c2)cc1 | Muscle, skeletal receptor tyrosine-protein kinase (MUSK, Homo sapiens, UniProt O15146) | enzyme activity, inhibitor |  | 0.1 µM | remaining activity | 65% |
| CC(=O)N[C@H]1CSSC[C@@H](C(=O)N[C@@H](Cc2c[nH]c3ccccc23)C(N)=O)NC(=O)[C@H](Cc2ccccc2)NC(=O)[C@H](CCCNC(=N)N)NC1=O | Melanocortin receptor 3 (MC3R, Homo sapiens, UniProt P41968) | cAMP, agonist | HEK293 | 3 min | Emax | 0% |
| Cc1ccc(C(CS(=O)(=O)c2ccccc2)=NNc2nc(C)c(N=Nc3cccc(C)c3)s2)cc1 | BRAF V600E | enzyme activity, inhibitor, ATP luminescence |  | 1 µM | inhibition | 81% |
| Cc1ccc(C(=O)Nc2ccc(CN3CCN(C)CC3)c(C(F)(F)F)c2)cc1C#Cc1cnc2cccnn12 | Epidermal growth factor receptor (EGFR, Homo sapiens, UniProt P00533, del752-759) | cell-free assay |  | 23.5 nM | remaining signal | 87% |
| Nc1ncnc2occ(-c3ccc(NC(=O)Nc4cc(C(F)(F)F)ccc4F)cc3)c12 | Serine/threonine-protein kinase Nek5 (NEK5, Homo sapiens, UniProt Q6P3R8) | cell-free assay, inhibitor |  | 20 µM | remaining signal | 0.95% |
| Cc1ccc(C(CS(=O)(=O)c2ccccc2)=NN=C2N=C(c3ccc(C)cc3)CS2)cc1 | BRAF V600E | enzyme activity, inhibitor, ATP luminescence |  | 1 µM | inhibition | 65% |
| CCC(/C=C1\CCn2c1nc(=O)c1c(Cl)cccc12)CC | SMARCA2 | thermal stability, DSF |  | 100 µM | ΔTm | 5.33 °C |
